Results as given in ChEMBL document CHEMBL1135762, “Chiral N,N-disubstituted trifluoro-3-amino-2-propanols are potent inhibitors of cholesteryl ester transfer protein” (J Med Chem, 2002).

Columns and labels:
[1] = molecular target: T1, Cholesteryl ester transfer protein (Homo sapiens, UniProt P11597); assay: Concentration required for 50% inhibition of cholesteryl ester transfer protein in presence of buffer.
T1 sequence (P11597 whole entry): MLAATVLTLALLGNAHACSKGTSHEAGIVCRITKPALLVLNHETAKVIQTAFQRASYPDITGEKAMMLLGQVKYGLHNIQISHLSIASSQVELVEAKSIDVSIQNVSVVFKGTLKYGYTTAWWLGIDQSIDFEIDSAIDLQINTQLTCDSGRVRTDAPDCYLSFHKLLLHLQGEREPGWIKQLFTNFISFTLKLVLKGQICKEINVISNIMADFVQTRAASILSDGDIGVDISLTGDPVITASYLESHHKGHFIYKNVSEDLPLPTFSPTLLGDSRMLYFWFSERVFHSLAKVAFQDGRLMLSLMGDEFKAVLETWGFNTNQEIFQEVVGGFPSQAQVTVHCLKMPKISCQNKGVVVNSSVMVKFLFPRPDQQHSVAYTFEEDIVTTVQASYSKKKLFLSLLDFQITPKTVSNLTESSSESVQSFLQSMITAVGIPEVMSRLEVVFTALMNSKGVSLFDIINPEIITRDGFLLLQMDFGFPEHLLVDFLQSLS

[2] = molecular target: T1, Cholesteryl ester transfer protein; assay: Inhibition of cholesteryl ester transfer protein in presence of human serum
Procedure, shortened: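 CETP-mediated transfer of [³H]CE from HDL donor particles, measured with human serum supplying LDL, VLDL and human CETP.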

[3] = molecular target: T2, Cholesteryl ester transfer protein (Homo sapiens) (UniProt P11597); conditions: Cricetulus griseus; 33 mg/kg
T2 sequence (whole entry): T1 sequence (P11597 whole entry)

[4] = molecular target: T2, Cholesteryl ester transfer protein (Homo sapiens); conditions: Cricetulus griseus; 30 mg/kg
[5] = Bioavailability in mice was reported; format: ADME, organism-based; conditions: mouse, in vivo
Mus musculus [6] = assay: Oral dosing of qd for 5 days at 30 mg/kg had percent increase of HDLc in hCEPT transgenic mice; format: functional
Procedure, shortened: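 C57bl mice transgenic for human CETP (plasma hCETP 2–20 µg/mL), fed cholesterol- and fat-supplemented chow for at least 2 weeks. Dosed orally at 30 mg/kg once daily for 5 days. Serum then analysed by size exclusion chromatography on two Superose 6 columns for relative VLDLc, LDLc and HDLc.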

Mus musculus [7] = assay: Inhibition of CETP-mediated transfer ex vivo after 30 min in hCEPT transgenic mice by a single dose at 30 mg/kg; format: functional; conditions: 0.5 h
Procedure, shortened: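 C57Bl/6 mice homozygous for the human CETP gene, fed high-fat chow for at least 2 weeks. Single 30 mg/kg iv bolus in 10% ethanol/90% PEG; controls got vehicle. 0.05 mL [³H]CE-HDL (human HDL) was given into the tail vein. After 30 min, EDTA blood was taken and plasma obtained at 4 °C. Gel filtration gave the [³H]CE proportion in VLDL, LDL and HDL, compared with controls.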

| SMILES | IC50 [1] [µM] | further results |
| --- | --- | --- |
| Cc1ccc(N(Cc2cccc(C(F)(F)F)c2)CC(O)C(F)(F)F)cc1 (stereo not given) | > 100 |  |
| OC(Cc1ccccc1)CN(Cc1cccc(OC(F)(F)F)c1)c1cccc(Oc2ccccc2)c1 (stereo not given) | > 50 |  |
| OC(CN(Cc1cccc(C(F)(F)F)c1)c1cccc(F)c1)C(F)(F)F (stereo not given) | 37 |  |
| C=CC(O)CN(Cc1cccc(OC(F)(F)F)c1)c1cccc(Oc2ccccc2)c1 (stereo not given) | > 50 |  |
| Cc1ccccc1N(Cc1cccc(C(F)(F)F)c1)CC(O)C(F)(F)F (stereo not given) | > 100 |  |
| OC(CN(Cc1cccc(Oc2cccc(C(F)(F)F)c2)c1)c1cccc(F)c1)C(F)(F)F (stereo not given) | > 100 |  |
| COC(=O)c1cccc(CN(CC(O)C(F)(F)F)c2cccc(Oc3ccccc3)c2)c1 (stereo not given) | 16 |  |
| O[C@H](CN(Cc1cccc(OC(F)(F)C(F)F)c1)c1cccc(Oc2ccccc2)c1)C(F)(F)F |  | inhibition [3]: 30% |
| OC(CN(Cc1cccc(OC(F)(F)C(F)F)c1)c1cccc(Oc2ccccc2)c1)C(F)(F)F (stereo not given) |  | inhibition [4]: 30%; bioavailability [5]: < 10%; Increase (Mus musculus [6]): 20%; inhibition in vivo at 30 mg/kg (Mus musculus [7]): 50% |
| Cc1ccccc1CN(CC(O)C(F)(F)F)c1cccc(F)c1 (stereo not given) | > 100 |  |
| OC(CN(Cc1cccc(OC(F)(F)F)c1)c1cccc(Oc2ccccc2)c1)c1ccccc1 (stereo not given) | > 50 |  |
| Cc1ccc(CN(CC(O)C(F)(F)F)c2cccc(F)c2)cc1 (stereo not given) | 65 |  |

Further lines, with some results ahead:

| IC50 [1] [µM] | SMILES | further results |
| --- | --- | --- |
| 7.8 | CC(C)(O)c1cccc(CN(CC(O)C(F)(F)F)c2cccc(Oc3ccccc3)c2)c1 (stereo not given) |  |
| 15 | COc1cccc(CN(CC(O)C(F)(F)F)c2cccc(Oc3ccccc3)c2)c1 (stereo not given) | IC50 [2]: > 200 µM |
| 4.5 | OC(CN(Cc1cccc(OC(F)(F)C(F)F)c1)c1cccc(F)c1)C(F)(F)F (stereo not given) |  |
| 12 | OC(CN(Cc1cccc(C(F)(F)F)c1)c1cccc(Cl)c1)C(F)(F)F (stereo not given) |  |
| 0.3 | OC(CN(Cc1cccc(C2CCCC2)c1)c1cccc(Oc2ccccc2)c1)C(F)(F)F (stereo not given) |  |
| 0.66 | CC(C)(C)Oc1cccc(CN(CC(O)C(F)(F)F)c2cccc(Oc3ccccc3)c2)c1 (stereo not given) | IC50 [2]: 29 µM |
| 1.3 | OC(COc1cccc(CN(CC(O)C(F)(F)F)c2cccc(Oc3ccccc3)c2)c1)C(F)(F)F (stereo not given) | IC50 [2]: 62 µM |
